Beta2AR agonist = beta2AR agonists driving receptor internalization, primary screen, cell-based, FAP fluorogen, flow cytometry; Beta-2 adrenergic receptor (Homo sapiens), P07550; Am2.2-beta2AR cells; response, % (no concentration beside the values); 0.43% of 340,000 active;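 active = response above a set limit, near 3 SD of response in nonfluorescent compounds, cut at about 42% in these data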
SENP1 FRET inh = human SENP1 catalytic domain inhibitors, primary screen, biochemical, FRET, uHTS; inhibition, % at 10 µM; 0.21% of 360,000 active; recombinant SENP1 catalytic domain, CyPet-SUMO1-YPet FRET cleavage;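 active = inhibition at least 30% at 10 µM, raw YFP signal under a set limit, fluorescence ratio 0.5 to 1.5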
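Test system: recombinant human SENP1 catalytic domain, His6-tagged / Medium: pH 8 Tris buffer with EDTA, NaCl, BME, BSA, NP40, catalase / Also added: SUMO1 FRET substrate flanked by Cypet and Ypet, 25 nM / Times: 50 min reaction at room temperature / Signal: FRET, CFP and YFP emission / Control set: no-enzyme low control and enzyme-plus-DMSO high control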
NadD block = inhibitors of S. aureus NadD, primary screen, biochemical, colorimetric, uHTS | inhibition, % at 20 µM | purified NadD enzyme, colorimetric absorbance read-out | Nicotinate-nucleotide adenylyltransferase NadD (Staphylococcus aureus N315) | 0.78% of 360,000 active; in the data active = inhibition above about 26%
GRK2 inh = compounds blocking aptamer binding on GRK2 – biochemical, human GRK2, bead flow cytometry, HTS, primary screen | Beta-adrenergic receptor kinase 1 (Homo sapiens), P25098 | FAM-aptamer displacement from GRK2 | inhibition of aptamer binding, % at 10 µM | 0.59% of 330,000 active | AID 488847, 2010;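 active = inhibition of aptamer binding above 40%, roughly 3 SD of noise, on plates passing a quality check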;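 also: median bead fluorescence of bound FAM aptamer so fluorescent compounds give negative values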
ABHD5-PLIN5 inh = ABHD5-PLIN5 interaction inhibitors, primary screen, cell lysate, split luciferase complementation, luminescence; inhibition, % at 4 µM; Perilipin-5 (Homo sapiens) + 1-acylglycerol-3-phosphate O-acyltransferase ABHD5 (Homo …; Split G. princeps luciferase complementation, 4 h; AID 602281, 2012; 0.78% of 360,000 active;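 active = inhibition above the mean inhibition across every tested compound plus 3 SD, cut at about 22% in these data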
NadD inh conf = inhibitors of S. aureus NadD, confirmation, biochemical, colorimetric, single concentration. shares compounds with NadD block. purified S. aureus NadD, colorimetric enzyme assay. 13% of 2,000 active. inhibition, % at 20 µM; in the data active = inhibition mostly above about 42%, no sharp cut-off; inactive = mostly below about 42%
Each line names hits and unclear results; the compound was inactive in the other large screens (follow-up assays come after a bar, where shown). Compounds with a hit are over-represented: about 2.5% of the library has one in this group of screens.

O=S(c1ccccc1O)S(=O)c1ccccc1O (stereo not drawn)	NadD block 39 (no result: GRK2 inh) | NadD inh conf 68
Cc1ccc(C(=O)Nn2c(N)c(S(=O)(=O)c3ccc(C)cc3)c3nc4ccccc4nc32)cc1	NadD block 30.4 | NadD inh conf inactive
C/C(=N\NC(=O)c1cccc([N+](=O)[O-])c1)c1ccco1	none
C[C@]12c3[nH]c4cc(-c5ccco5)ccc4c3CCN1C(=O)[C@@H](CC(=O)NCc1cccc(C(F)(F)F)c1)C[C@@H]2C(=O)N1CCOCC1	none
Nc1ccc2nc(-c3ccc(N)c(Cl)c3)[nH]c2c1	NadD block 41.3 | NadD inh conf inactive
COc1ccc(/C=N/n2c(SC)nnc(C(C)(C)C)c2=O)cc1OC	none
COc1cccc(NC(=O)CNC(=O)c2ccc(C)o2)c1	none
Cc1sc2ncnc(N3CCC(C(=O)Nc4sc5c(c4C(N)=O)CCC(C)C5)CC3)c2c1C (stereo not drawn)	NadD block 31 | NadD inh conf inactive
C#CCOCCOCCOCCNc1nc(N2CCN(C(=O)CCCCCCCCCCNC(=O)[C@@H](CCC(=O)O)n3cc(CCCCCN)nn3)CC2)nc(N2CCN(C(=O)CCCCCCCCCCNC(=O)[C@H](CO)n3cc(CCCSC)nn3)CC2)n1	NadD block 48, ABHD5-PLIN5 inh 47 | NadD inh conf inactive
CN(CC(=O)N1CCN(Cc2ccccc2)CC1)C(=O)Cc1ccc(Cl)c(Cl)c1	none
C=CCNC(=O)c1ccc2nc(-c3ccccc3)c(-c3ccccc3)nc2c1	none
Cc1nnc2ccc(-c3ccc(NS(=O)(=O)c4ccc(Cl)s4)cc3)nn12	none
O=C(Nc1nc(C2C3CC4CC(C3)CC2C4)cs1)c1cc2cc([N+](=O)[O-])ccc2oc1=O (stereo not drawn)	NadD block 35 | NadD inh conf inactive
CCC(C)N1CCN(C(=O)C2CCN(S(=O)(=O)c3c(C)noc3/C=C/c3ccco3)CC2)CC1 (stereo not drawn)	none
CCOC(=O)c1ccc(Oc2nc(N(C)C)nc(N(C)C)n2)cc1	none
O=C1/C(=C/c2ccco2)CCc2ccccc21	none
Cc1ccc(Cl)cc1Nc1nc(-c2sc(NC(=O)c3ccco3)nc2C)cs1	NadD block 36 (no result: GRK2 inh) | NadD inh conf inactive
N#Cc1c(SCc2c(Cl)cccc2Cl)nc(N)[nH]c1=S	NadD block 30.3 | NadD inh conf 47.3
COc1ccc(-c2[nH]n(-c3ccc([N+](=O)[O-])cc3)c(=O)c2C=NCc2ccncc2)cc1	NadD block 29 | NadD inh conf inactive
Cc1noc(C)c1CCC(=O)NC1CCCN(Cc2ccc(CC(C)C)cc2)C1 (stereo not drawn)	none
CCN(CC(=O)NCc1ccc(Cl)cc1)C(=O)c1cc(OC)cc(OC)c1	none
Cc1cccc(C)c1NC(=O)CNC(=O)CCCc1c[nH]c2ccccc12	none
CCN(CC)CCNC(Cc1ccccc1)c1cccc(OC)c1 (stereo not drawn)	none (no result: GRK2 inh)
COc1cc(/C=C2\SC(=O)N(Cc3ccc(Cl)cc3)C2=O)cc([N+](=O)[O-])c1O	NadD block 37 (no result: GRK2 inh) | NadD inh conf inactive
Cc1sc(NC(=O)Cc2ccc3c(c2)OCO3)nc1-c1ccc2c(c1)CCN2C(=O)c1cccc(F)c1	NadD block 34 | NadD inh conf inactive
CCN(CC)S(=O)(=O)c1ccc(C(=O)/C=C/c2ccc(-c3ccc([N+](=O)[O-])cc3)o2)cc1	NadD block 52 | NadD inh conf inactive
Oc1ccc(Nc2nc(-c3cccs3)cs2)cc1	NadD block 33 | NadD inh conf 62
O=C(CC1C[C@H](C(=O)N2CCCCC2)[C@@]2(CCc3ccccc3)c3[nH]c4ccccc4c3CCN2C1=O)NCCC1=CCCCC1 (stereo partly drawn)	none
Cc1nn(CCc2nn[nH]n2)c2nc(C(F)(F)F)cc(C(F)(F)F)c12	none
COc1ccc(/C=N\NC(=O)c2ccccc2F)cc1COc1ccc(F)cc1F	none

Screens deposited in PubChem BioAssay by several laboratories.
